Test results: ChEMBL document CHEMBL1949587 (Bioorg Med Chem, 2012)
≈ marks a conversion by molar mass, not a printed value. Calls of active or inactive are those of the source. The rule behind the calls is not given here.

Experiments:
[1] = biological target: Receptor-type tyrosine-protein kinase FLT3 (Homo sapiens, UniProt P36888); assay: Inhibition of FLT3
[2] = biological target: Tyrosine-protein kinase Lck (Homo sapiens, UniProt P06239); assay: Inhibition of LCK
[3] = test system: BXPC-3; assay: Antiproliferative activity against human BxPC3 cells assessed as cell growth inhibition; type: cell-based
[4] = test system: PC-3; assay: Antiproliferative activity against human PC3 cells assessed as cell growth inhibition; type: cell-based
[5] = test system: ASPC1; assay: Antiproliferative activity against human AsPC1 cells assessed as cell growth inhibition; type: cell-based
[6] = test system: NCI-H460; assay: Antiproliferative activity against PTX-resistant human NCI-H460 cells assessed as cell growth inhibition; type: cell-based
[7] = test system: NCI-H460; assay: Antiproliferative activity against human NCI-H460 cells assessed as cell growth inhibition; type: cell-based
[8] = biological target: Tyrosine-protein kinase receptor UFO (Homo sapiens, UniProt P30530); assay: Inhibition of AXL
Sequence of Tyrosine-protein kinase receptor UFO (P30530 whole entry): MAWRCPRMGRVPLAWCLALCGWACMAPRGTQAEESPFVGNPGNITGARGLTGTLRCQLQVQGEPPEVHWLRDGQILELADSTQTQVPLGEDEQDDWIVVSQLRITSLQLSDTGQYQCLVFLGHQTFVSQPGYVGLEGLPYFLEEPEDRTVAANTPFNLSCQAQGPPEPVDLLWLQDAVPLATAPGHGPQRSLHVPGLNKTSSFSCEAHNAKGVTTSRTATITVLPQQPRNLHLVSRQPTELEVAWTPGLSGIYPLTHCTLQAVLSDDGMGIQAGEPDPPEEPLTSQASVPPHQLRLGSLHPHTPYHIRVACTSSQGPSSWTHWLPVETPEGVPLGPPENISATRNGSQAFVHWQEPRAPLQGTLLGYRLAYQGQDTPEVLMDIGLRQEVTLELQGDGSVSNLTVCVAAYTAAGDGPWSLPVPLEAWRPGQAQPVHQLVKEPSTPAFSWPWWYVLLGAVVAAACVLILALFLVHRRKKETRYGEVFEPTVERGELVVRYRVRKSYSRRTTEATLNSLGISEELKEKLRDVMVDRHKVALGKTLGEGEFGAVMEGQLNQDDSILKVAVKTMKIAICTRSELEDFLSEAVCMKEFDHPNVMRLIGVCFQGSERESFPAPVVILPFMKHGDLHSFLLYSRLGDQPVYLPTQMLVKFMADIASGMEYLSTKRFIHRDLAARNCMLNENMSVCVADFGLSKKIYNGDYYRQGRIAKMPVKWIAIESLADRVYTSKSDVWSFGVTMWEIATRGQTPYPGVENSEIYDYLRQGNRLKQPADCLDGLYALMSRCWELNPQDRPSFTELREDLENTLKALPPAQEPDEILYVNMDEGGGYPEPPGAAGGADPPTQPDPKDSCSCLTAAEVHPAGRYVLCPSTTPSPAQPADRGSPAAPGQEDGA

[9] = Inhibition of PKA
[10] = test system: MCF7; assay: Antiproliferative activity against human MCF7 cells assessed as cell growth inhibition; type: cell-based
[11] = biological target: Tyrosine-protein kinase ABL1 (Homo sapiens, UniProt P00519); assay: Inhibition of ABL
[12] = test system: C32; assay: Antiproliferative activity against human C32 cells assessed as cell growth inhibition; type: cell-based
[13] = biological target: Insulin-like growth factor 1 receptor (Homo sapiens, UniProt P08069); assay: Inhibition of IGF1R
Sequence of Insulin-like growth factor 1 receptor (P08069 31-736 limits assumed): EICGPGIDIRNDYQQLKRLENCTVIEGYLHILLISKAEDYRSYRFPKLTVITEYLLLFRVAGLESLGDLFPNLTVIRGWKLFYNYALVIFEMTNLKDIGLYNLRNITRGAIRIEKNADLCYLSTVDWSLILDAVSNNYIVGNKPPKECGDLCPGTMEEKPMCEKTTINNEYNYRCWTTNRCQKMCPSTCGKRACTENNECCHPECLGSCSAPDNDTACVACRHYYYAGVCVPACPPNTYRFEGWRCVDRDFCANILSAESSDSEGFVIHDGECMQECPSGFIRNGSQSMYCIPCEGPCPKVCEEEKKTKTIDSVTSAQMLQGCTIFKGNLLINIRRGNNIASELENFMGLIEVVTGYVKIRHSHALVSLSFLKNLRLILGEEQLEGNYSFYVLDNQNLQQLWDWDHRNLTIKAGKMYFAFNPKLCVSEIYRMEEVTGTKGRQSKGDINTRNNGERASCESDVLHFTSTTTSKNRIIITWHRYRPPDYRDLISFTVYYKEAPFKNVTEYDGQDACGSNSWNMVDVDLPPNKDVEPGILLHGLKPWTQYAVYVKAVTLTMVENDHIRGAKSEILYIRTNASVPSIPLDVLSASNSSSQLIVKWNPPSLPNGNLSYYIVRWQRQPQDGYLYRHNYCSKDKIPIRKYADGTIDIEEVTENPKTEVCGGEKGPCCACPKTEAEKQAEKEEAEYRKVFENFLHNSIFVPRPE
Sequence of Insulin-like growth factor 1 receptor (P08069 741-1367 limits assumed): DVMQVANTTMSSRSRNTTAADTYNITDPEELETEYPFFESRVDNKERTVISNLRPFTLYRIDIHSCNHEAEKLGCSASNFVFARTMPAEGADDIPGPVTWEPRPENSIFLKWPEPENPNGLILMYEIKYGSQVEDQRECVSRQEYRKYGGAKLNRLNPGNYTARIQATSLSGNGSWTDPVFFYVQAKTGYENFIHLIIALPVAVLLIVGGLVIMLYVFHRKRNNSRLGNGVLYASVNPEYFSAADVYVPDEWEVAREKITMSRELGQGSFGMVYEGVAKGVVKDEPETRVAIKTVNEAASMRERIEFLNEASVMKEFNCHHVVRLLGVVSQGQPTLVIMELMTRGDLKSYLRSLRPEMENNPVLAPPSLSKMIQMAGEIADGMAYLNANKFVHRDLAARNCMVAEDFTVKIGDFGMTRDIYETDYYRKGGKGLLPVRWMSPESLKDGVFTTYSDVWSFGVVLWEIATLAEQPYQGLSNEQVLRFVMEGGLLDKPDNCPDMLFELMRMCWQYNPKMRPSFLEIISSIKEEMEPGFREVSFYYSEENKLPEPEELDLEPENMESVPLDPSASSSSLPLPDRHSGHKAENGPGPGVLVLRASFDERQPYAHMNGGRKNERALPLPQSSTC

[14] = test system: DLD-1; assay: Antiproliferative activity against human DLD1 cells assessed as cell growth inhibition; type: cell-based
[15] = biological target: Insulin receptor (Homo sapiens, UniProt P06213); assay: Inhibition of INSR
[16] = test system: QG-56; assay: Antiproliferative activity against human QG56 cells assessed as cell growth inhibition; type: cell-based
[17] = biological target: Proto-oncogene tyrosine-protein kinase Src (Homo sapiens, UniProt P12931); assay: Inhibition of Src
[18] = test system: CEM/C2; assay: Antiproliferative activity against human CEM/C2 cells assessed as cell growth inhibition; type: cell-based
[19] = test system: CCRF-CEM; assay: Antiproliferative activity against human CCRF-CEM cells assessed as cell growth inhibition; type: cell-based
[20] = test system: NCI-H441; assay: Antiproliferative activity against human NCI-H441 cells assessed as cell growth inhibition; type: cell-based
[21] = Cytotoxicity in fibroblast cells assessed as morphological change at 4 to 20 uM; type: cell-based
[22] = Antiproliferative activity against human KG1a cells assessed as cell growth inhibition; type: cell-based; conditions: KG-1a
[23] = Cmax in nude mouse at 30 mg/kg, po by LC-MS/MS analysis; type: ADME, organism-based; parameters: dose 30 mg/kg, route oral; conditions: in vivo
Method in brief: (§1)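 Female nude mice given single oral dose in DMSO/Cremophor EL/1% Tween 80 (1:1:8 v/v/v) by stomach sonde. Blood taken at 30 min, 1, 2, 4, 7 and 24 h (n = 2/time point). Plasma precipitated with CH3CN/MeOH plus internal standard, filtered, measured by LC-MS/MS (LLOQ 20 ng/mL). Parameters by non-compartmental analysis; CL given as CL/F.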

[24] = Antiproliferative activity against human JOK1 cells assessed as cell growth inhibition; type: cell-based
[25] = test system: HepG2; assay: Antiproliferative activity against human HepG2 cells assessed as cell growth inhibition; type: cell-based
[26] = Antiproliferative activity against human Huh1 cells assessed as cell growth inhibition; type: cell-based; conditions: HuH-1
[27] = biological target: Macrophage-stimulating protein receptor (Homo sapiens, UniProt Q04912); assay: Inhibition of RON
Sequence of Macrophage-stimulating protein receptor (Q04912 25-304 limits assumed): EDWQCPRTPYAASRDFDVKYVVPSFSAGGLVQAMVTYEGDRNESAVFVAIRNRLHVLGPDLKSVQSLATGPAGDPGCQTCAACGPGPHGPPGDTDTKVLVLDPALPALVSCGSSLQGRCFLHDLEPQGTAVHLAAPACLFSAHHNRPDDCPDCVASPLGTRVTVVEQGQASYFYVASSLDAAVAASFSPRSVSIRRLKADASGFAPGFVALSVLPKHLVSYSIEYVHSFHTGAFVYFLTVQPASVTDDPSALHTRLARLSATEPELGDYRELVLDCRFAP
Sequence of Macrophage-stimulating protein receptor (Q04912 310-1400 limits assumed): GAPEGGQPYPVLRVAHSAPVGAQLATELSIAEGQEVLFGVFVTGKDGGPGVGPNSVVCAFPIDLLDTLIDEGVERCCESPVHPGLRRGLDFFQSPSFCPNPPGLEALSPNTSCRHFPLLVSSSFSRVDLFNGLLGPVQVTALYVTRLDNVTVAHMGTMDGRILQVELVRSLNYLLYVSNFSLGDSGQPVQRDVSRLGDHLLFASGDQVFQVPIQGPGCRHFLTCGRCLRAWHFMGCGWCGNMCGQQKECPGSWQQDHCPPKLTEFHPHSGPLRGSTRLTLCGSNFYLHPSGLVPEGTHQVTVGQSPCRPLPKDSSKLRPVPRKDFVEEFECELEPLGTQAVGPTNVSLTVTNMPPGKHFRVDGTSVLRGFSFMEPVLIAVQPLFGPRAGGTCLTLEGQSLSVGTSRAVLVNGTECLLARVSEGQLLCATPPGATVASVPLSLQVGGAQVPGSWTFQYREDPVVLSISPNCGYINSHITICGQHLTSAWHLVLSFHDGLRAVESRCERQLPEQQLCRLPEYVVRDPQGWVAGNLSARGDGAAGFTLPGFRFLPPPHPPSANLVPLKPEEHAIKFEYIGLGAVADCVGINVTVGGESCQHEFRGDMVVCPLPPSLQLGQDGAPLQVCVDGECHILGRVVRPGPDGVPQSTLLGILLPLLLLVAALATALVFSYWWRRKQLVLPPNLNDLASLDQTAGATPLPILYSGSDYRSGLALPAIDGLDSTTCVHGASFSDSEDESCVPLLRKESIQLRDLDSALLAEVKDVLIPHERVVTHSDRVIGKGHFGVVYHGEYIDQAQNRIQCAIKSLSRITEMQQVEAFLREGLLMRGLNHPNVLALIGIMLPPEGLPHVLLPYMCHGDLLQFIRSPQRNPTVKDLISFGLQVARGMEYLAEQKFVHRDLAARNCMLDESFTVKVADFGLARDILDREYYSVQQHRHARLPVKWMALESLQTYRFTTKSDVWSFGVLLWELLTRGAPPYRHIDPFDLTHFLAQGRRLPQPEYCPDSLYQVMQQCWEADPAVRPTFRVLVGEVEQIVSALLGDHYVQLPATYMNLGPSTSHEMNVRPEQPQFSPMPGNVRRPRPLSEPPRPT

[28] = test system: MKN-28; assay: Antiproliferative activity against human MKN28 cells assessed as cell growth inhibition; type: cell-based
[29] = test system: HCT-116; assay: Antiproliferative activity against human HCT116 cells; type: cell-based
[30] = test system: NCI-N87; assay: Antiproliferative activity against human NCI-N87 cells assessed as cell growth inhibition; type: cell-based
[31] = test system: A549; assay: Antiproliferative activity against human A549 cells assessed as cell growth inhibition; type: cell-based
[32] = test system: Huh-7; assay: Antiproliferative activity against human HuH7 cells assessed as cell growth inhibition; type: cell-based
[33] = Antiproliferative activity against human COLO320DM cells assessed as cell growth inhibition; type: cell-based; conditions: COLO 320DM
[34] = Antiproliferative activity against human 10C9 cells assessed as cell growth inhibition; type: cell-based
[35] = Solubility of the compound in fasted state simulated intestinal fluid at 10 mM after 2 hrs by HPLC-UV analysis; type: physicochemical
Method in brief: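 Triplicate samples made from 10 mM DMSO stocks. DMSO evaporated (1 h), residue dissolved in FaSSIF and shaken 2 h. Solutions filtered, filtrate analysed by UV or HPLC-UV against a four-point calibration curve from the stocks. Result in µg/mL.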

[36] = biological target: Fibroblast growth factor receptor 2 (Homo sapiens, UniProt P21802); assay: Inhibition of FGFR2
Sequence of Fibroblast growth factor receptor 2 (P21802 whole entry): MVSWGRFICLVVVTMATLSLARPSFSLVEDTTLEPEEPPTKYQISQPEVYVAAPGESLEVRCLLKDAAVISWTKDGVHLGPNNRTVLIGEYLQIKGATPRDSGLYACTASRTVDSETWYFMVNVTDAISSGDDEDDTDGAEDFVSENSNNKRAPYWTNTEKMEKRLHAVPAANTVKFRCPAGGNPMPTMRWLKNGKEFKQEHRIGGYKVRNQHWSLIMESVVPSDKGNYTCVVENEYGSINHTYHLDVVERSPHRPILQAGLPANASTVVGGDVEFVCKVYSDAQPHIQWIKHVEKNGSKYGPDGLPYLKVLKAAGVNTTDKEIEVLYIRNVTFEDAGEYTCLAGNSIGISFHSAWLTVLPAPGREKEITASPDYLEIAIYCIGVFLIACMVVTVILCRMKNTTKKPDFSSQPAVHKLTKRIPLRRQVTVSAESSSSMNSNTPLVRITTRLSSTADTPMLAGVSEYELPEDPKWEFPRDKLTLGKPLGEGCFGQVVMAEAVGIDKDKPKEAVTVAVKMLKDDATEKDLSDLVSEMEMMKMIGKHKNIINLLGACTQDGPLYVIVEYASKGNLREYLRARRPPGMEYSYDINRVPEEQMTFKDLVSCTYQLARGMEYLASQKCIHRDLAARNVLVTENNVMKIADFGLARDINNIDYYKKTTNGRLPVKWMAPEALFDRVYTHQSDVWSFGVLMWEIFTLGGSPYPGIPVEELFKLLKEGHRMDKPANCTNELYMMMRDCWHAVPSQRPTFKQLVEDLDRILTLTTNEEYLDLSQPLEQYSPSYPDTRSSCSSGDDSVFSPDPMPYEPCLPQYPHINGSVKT

[37] = test system: HT-29; assay: Antiproliferative activity against human HT-29 cells assessed as cell growth inhibition; type: cell-based
[38] = test system: HUVEC; assay: Antiangiogenic activity in HUVEC assessed as inhibition of VEGF-induced cell proliferation after 4 days; type: functional, cell-based; conditions: Homo sapiens, 96 h
Method in brief: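 HUVECs maintained in RPMI1640 with 10% FCS, 50 μg/mL heparin and ECGS, then seeded at 3000 cells/well in RPMI1640 with 5% FCS and 20 ng/mL VEGF, with compound at serially diluted concentrations. Incubated at 37 °C, 5% CO₂. Read-out is Cell Counting Kit-8, absorbance at 450 nm. Inhibition = (1−T/C)×100 against untreated control.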

[39] = Half life in nude mouse at 30 mg/kg, po by LC-MS/MS analysis; type: ADME, organism-based; parameters: dose 30 mg/kg, route oral; conditions: in vivo; method in brief: as §1
[40] = test system: Calu-6; assay: Antiproliferative activity against human Calu6 cells assessed as cell growth inhibition; type: cell-based
[41] = test system: PANC-1; assay: Antiproliferative activity against human PANC1 cells assessed as cell growth inhibition; type: cell-based
[42] = test system: Calu-6; assay: Antiangiogenic activity in human Calu6 cells xenografted in BALB/c mouse assessed as microvessel density reduction at 1 to 10 mg/kg, po qd for 11 days measured 24 hrs after last postdose by immunohistochemical staining method; type: functional, organism-based
Method in brief: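 Female Balb/c nude mice given Calu-6 cells s.c. in the flank, 5.0×10⁶ cells per mouse. Dosing was oral, once daily for 11 days, starting once tumors reached 150 mm³. Tumors taken 24 h after the last dose and frozen-sectioned from the mid-portion. Vessels stained with anti-mouse CD31 and counted by image analysis. Density decrease expressed against control.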

[43] = test system: CAPAN-1; assay: Antiproliferative activity against human Capan1 cells assessed as cell growth inhibition; type: cell-based
[44] = biological target: Tyrosine-protein kinase Fyn (Homo sapiens, UniProt P06241); assay: Inhibition of Fyn
Sequence of Tyrosine-protein kinase Fyn (P06241 whole entry): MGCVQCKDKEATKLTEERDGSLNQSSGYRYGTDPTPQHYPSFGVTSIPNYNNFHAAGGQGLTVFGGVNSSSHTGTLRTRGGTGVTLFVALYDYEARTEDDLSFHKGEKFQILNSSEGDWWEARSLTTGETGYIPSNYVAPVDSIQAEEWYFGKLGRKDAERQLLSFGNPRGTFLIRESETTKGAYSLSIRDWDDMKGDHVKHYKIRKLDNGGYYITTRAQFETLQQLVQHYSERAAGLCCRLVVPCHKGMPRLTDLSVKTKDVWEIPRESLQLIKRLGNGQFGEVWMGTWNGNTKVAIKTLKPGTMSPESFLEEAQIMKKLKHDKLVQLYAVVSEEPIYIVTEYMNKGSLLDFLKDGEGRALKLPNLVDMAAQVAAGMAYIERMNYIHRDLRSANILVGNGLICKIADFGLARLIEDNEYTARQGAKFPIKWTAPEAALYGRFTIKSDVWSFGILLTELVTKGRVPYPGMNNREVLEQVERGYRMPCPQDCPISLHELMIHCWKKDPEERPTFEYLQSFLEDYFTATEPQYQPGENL

[45] = biological target: Hepatocyte growth factor receptor (Homo sapiens, UniProt P08581); assay: Inhibition of MET
[46] = test system: MKN-45; assay: Antiproliferative activity against human MKN45 cells assessed as cell growth inhibition; type: cell-based
[47] = Inhibition of PDGFR
[48] = Antiproliferative activity against human IGROV1/T8 cells assessed as cell growth inhibition; type: cell-based; conditions: IGROV-1
[49] = AUC (0 to 24 hrs) in nude mouse at 30 mg/kg, po by LC-MS/MS analysis; type: ADME, organism-based; parameters: time < 24 hr, dose 30 mg/kg, route oral; conditions: plasma
[50] = Tmax in nude mouse at 30 mg/kg, po by LC-MS/MS analysis; type: ADME, organism-based; parameters: dose 30 mg/kg, route oral; conditions: in vivo; method in brief: as §1

COc1ccc(C(=O)NC[C@H](O)CO)cc1/C=C/c1ccc(Cl)cc1
IC50 [1]: > 50 µM
IC50 [2]: > 50 µM
IC50 [3]: 51 µM
IC50 [4]: 17 µM
IC50 [5]: 63 µM
IC50 [6]: 30 µM
IC50 [7]: 24 µM
IC50 [8]: > 50 µM
IC50 [9]: > 50 µM
IC50 [10]: 63 µM
IC50 [11]: > 50 µM
IC50 [12]: 46 µM
IC50 [13]: > 50 µM
IC50 [14]: 28 µM
IC50 [15]: > 50 µM
IC50 [16]: 21 µM
IC50 [17]: > 50 µM
IC50 [18]: 30 µM
IC50 [19]: 30 µM
IC50 [20]: 34 µM
Activity [21]: Non-toxic
IC50 [22]: 20 µM
Cmax [23]: 9370 ng/mL
IC50 [24]: 38 µM
IC50 [25]: 28 µM
IC50 [26]: 30 µM
IC50 [27]: > 50 µM
IC50 [28]: 23 µM
IC50 [29]: 21 µM
IC50 [30]: 52 µM
IC50 [31]: 18 µM
IC50 [32]: 27 µM
IC50 [33]: 61 µM
IC50 [34]: 50 µM
solubility at 2 h, 10000 µM [35]: 263 µg/mL (≈ 727 µM)
IC50 [36]: > 50 µM
IC50 [37]: 16 µM
IC50 [38]: 0.25 µM
half-life [39]: 8.5 h
IC50 [40]: 54 µM
IC50 [41]: 49 µM
Activity [42]: Active
IC50 [43]: 67 µM
IC50 [44]: > 50 µM
IC50 [45]: > 50 µM
IC50 [46]: 26 µM
IC50 [47]: > 50 µM
IC50 [48]: 12 µM
AUC(0-t) at 24 h [49]: 90200 ng·h/mL
Tmax [50]: 1 h

COc1ccc(C(=O)NC[C@@H](O)CO)cc1/C=C/c1ccc(Cl)cc1
IC50 [1]: > 50 µM
IC50 [2]: > 50 µM
IC50 [3]: 27 µM
IC50 [4]: 24 µM
IC50 [5]: 55 µM
IC50 [6]: 19 µM
IC50 [7]: 15 µM
IC50 [8]: > 50 µM
IC50 [9]: > 50 µM
IC50 [10]: 65 µM
IC50 [11]: > 50 µM
IC50 [12]: 38 µM
IC50 [13]: > 50 µM
IC50 [14]: 19 µM
IC50 [15]: > 50 µM
IC50 [16]: 23 µM
IC50 [17]: > 50 µM
IC50 [18]: 30 µM
IC50 [19]: 20 µM
IC50 [20]: 25 µM
Activity [21]: Non-toxic
IC50 [22]: 17 µM
Cmax [23]: 8270 ng/mL
IC50 [24]: 31 µM
IC50 [25]: 16 µM
IC50 [26]: 30 µM
IC50 [27]: > 50 µM
IC50 [28]: 15 µM
IC50 [29]: 13 µM
IC50 [30]: 52 µM
IC50 [31]: 13 µM
IC50 [32]: 29 µM
IC50 [33]: 46 µM
IC50 [34]: 38 µM
solubility at 2 h, 10000 µM [35]: 225 µg/mL (≈ 622 µM)
IC50 [36]: > 50 µM
IC50 [37]: 10 µM
IC50 [38]: 0.48 µM
half-life [39]: 7.8 h
IC50 [40]: 40 µM
IC50 [41]: 39 µM
Activity [42]: Active
IC50 [43]: 47 µM
IC50 [44]: > 50 µM
IC50 [45]: > 50 µM
IC50 [46]: 5.7 µM
IC50 [47]: > 50 µM
IC50 [48]: 9.5 µM
AUC(0-t) at 24 h [49]: 86400 ng·h/mL
Tmax [50]: 1 h
